Experiments:
[1] = system: Human immunodeficiency virus 1; experiment: Inhibition of HIV replication in H9 cells.; assay type: functional, organism-based; settings: Human immunodeficiency virus 1, H9
How it was run: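 H9 cells (RPMI 1640 + 10% IFCS) infected with HIV-1 IIIB at three virus concentrations (0.5 log10 dilutions; most dilute ~5-10 infectious units/well), seeded 2×10^4 cells/well. 3-5 compound concentrations, 0.5% DMSO final, quadruplicate, 5 days at 37 °C, 5% CO2; media and compound renewed day 3. Day-5 supernatant p24 ELISA; IC50 for ≥2 viral doses, 3-5 assays, mean of n.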

[2] = Therapeutic index, measured by whole cell assay.; settings: read-out: Therapeutic index
How it was run: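 Ratio of cytotoxicity IC50 to HIV replication IC50 in H9 cells; cut-off of 3 counts as positive. Toxicity: uninfected H9 at 2×10^4 cells/well, 3-5 compound concentrations in quadruplicate, 5 days at 37 °C, 5% CO2, media and compound renewed day 3, viable cells counted by trypan blue exclusion. Antiviral IC50 from HIV-1 IIIB p24 ELISA at day 5.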

SW480 [3] = experiment: The compound was tested for inhibition of HIV-1 replication in SW480 cells using HIV tat assay; Not active at 37 mM; assay type: functional, cell-based, Homo sapiens
How it was run: (§1)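 SW480 colon carcinoma cells at 70-80% confluence, calcium phosphate co-transfected with HIV-1 LTR-CAT (pBennCAT) plus pSV2tat, total DNA adjusted with salmon sperm DNA. Compound (from DMSO stock diluted 100-fold in DMEM + 10% IFCS) added 5 h post-transfection, duplicate wells, 48 h at 37 °C. CAT activity read with [14C]chloramphenicol, 2 h. Selectivity check against SV40-promoter CAT. IC50 from logit dose-response curves, 3-5 experiments, 95% confidence limits.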

SW480 [4] = experiment: The compound was tested for inhibition of HIV-1 replication in SW480 cells using HIV tat assay; Not active at 123 mM; assay type: functional, cell-based, Homo sapiens; how it was run: as §1
SW480 [5] = experiment: The compound was tested for inhibition of HIV-1 replication in SW480 cells using HIV tat assay; Not active at 100 mM; assay type: functional, cell-based, Homo sapiens; how it was run: as §1
SW480 [6] = experiment: The compound was tested for inhibition of HIV-1 replication in SW480 cells using HIV tat assay; Not active at 80 mM; assay type: functional, cell-based, Homo sapiens
SW480 [7] = experiment: The compound was tested for inhibition of HIV-1 replication in SW480 cells using HIV tat assay; Not active at […]; assay type: functional, cell-based, Homo sapiens
SW480 [8] = experiment: The compound was tested for inhibition of HIV-1 replication in SW480 cells using HIV tat assay; Not active; assay type: functional, cell-based, Homo sapiens
SW480 [9] = experiment: The compound was tested for inhibition of HIV-1 replication in SW480 cells using HIV tat assay; Not active at 90 mM; assay type: functional, cell-based, Homo sapiens
SW480 [10] = experiment: The compound was tested for inhibition of HIV-1 replication in SW480 cells using HIV tat assay; Not active at 32 mM; assay type: functional, cell-based, Homo sapiens; how it was run: as §1

Work on `C[C@@]12CCCC[C@@]1(O)[C@@H](Cl)C(=O)C(C(N)=O)C2` (some centres not stated) yielded an IC50 [1] of 9300 nM and a selectivity ratio [2] of 2.
For `C[C@@]12CCCC[C@]13O[C@@H]3C(=O)C(C(N)=O)C2` (some centres not stated), the IC50 [1] was 6400 nM and the selectivity ratio [2] was 4.1.
For `COc1ccc(NC(=O)C2CC(C)(C)C3OC3C2=O)cc1` (configuration not stated), the IC50 [1] was 5200 nM and the selectivity ratio [2] was 1.2.
For `COc1ccc(NC(=O)C2CC(C)(C)C=CC2=O)cc1` (configuration not stated), the IC50 (SW480 [3]) was “Not Active”.
For `CC1(C)C=CC(=O)C(C(=O)Nc2ccccc2)C1` (configuration not stated), the IC50 (SW480 [4]) was “Not Active”.
With `C[C@@]12CCCCC1=CC(=O)C(C(=O)Nc1ccccc1)C2` (some centres not stated) the IC50 (SW480 [5]) was “Not Active”.
With `C[C@@]12CCCC[C@]13O[C@@H]3C(=O)C(C(=O)Nc1ccccc1)C2` (some centres not stated) the IC50 [1] was 2100 nM and the selectivity ratio [2] was 3.8.
Work on `C[C@@]12CCCC[C@]13O[C@@H]3C(=O)C(C#N)C2` (some centres not stated) yielded an IC50 [1] of 11000 nM and a selectivity ratio [2] of 3.
In the case of `CC1(C)CC(C(=O)Nc2c(Cl)cccc2Cl)C(=O)C2OC21` (configuration not stated), the IC50 [1] is reported as 2700 nM and the selectivity ratio [2] is reported as 2.3.
`COc1ccc(NC(=O)C2C[C@]3(C)CCCC[C@]34O[C@@H]4C2=O)cc1` (some centres not stated) gave an IC50 [1] of 8500 nM and a selectivity ratio [2] of 1.3.
For `CC(=O)O[C@H]1CCC2C3CCC4=CC(=O)C(C(N)=O)C[C@]4(C)C3CC[C@@]21C` (some centres not stated), the IC50 (SW480 [6]) was “Not Active”.
`C[C@]12CCC3C(CC[C@@]45O[C@@H]4C(=O)C(S(C)(=O)=O)C[C@]35C)C1CC[C@@H]2O` (some centres not stated) showed an IC50 [1] of 1400 nM and a selectivity ratio [2] of 3.9.
For `COC(=O)C1C[C@]2(C)[C@H]3CC[C@]4(C)[C@@H](O)CC[C@H]4[C@@H]3CC[C@]23O[C@@H]3C1=O` (some centres not stated), the IC50 [1] was 2400 nM and the selectivity ratio [2] was 4.5.
`C[C@]12CC[C@H]3[C@@H](CC[C@@]45O[C@@H]4C(=O)C(C(N)=O)C[C@]35C)[C@@H]1CC[C@@H]2O` (some centres not stated) gave an IC50 [1] of 1200 nM and a selectivity ratio [2] of 6.5.
With `CC(=O)O[C@H]1CC[C@H]2[C@@H]3CCC4CC(=O)C(C(N)=O)C[C@]4(C)[C@H]3CC[C@]12C` (some centres not stated) the IC50 (SW480 [6]) was “Not Active”.
In the case of `C[C@]12CC[C@H]3[C@@H](CC[C@@]45O[C@@H]4C(=O)C(S(=O)(=O)c4ccccc4)C[C@]35C)[C@@H]1CC[C@@H]2O` (some centres not stated), the IC50 [1] is reported as 1600 nM and the selectivity ratio [2] is reported as 2.6.
In the case of `C[C@]12CC[C@H]3[C@@H](CC[C@]45O[C@H]4C(=O)CC[C@]35C)[C@@H]1CC[C@@H]2O`, the IC50 (SW480 [7]) is reported as “Not Active”.
With `COC(=O)C1C[C@]2(C)[C@H]3CC[C@]4(C)[C@@H](OC(C)=O)CC[C@H]4[C@@H]3CC[C@]23O[C@@H]3C1=O` (some centres not stated) the IC50 [1] was 1400 nM and the selectivity ratio [2] was 3.1.
In the case of `CC(=O)O[C@H]1CC[C@H]2[C@@H]3CC[C@@]45O[C@@H]4C(=O)C(C(N)=O)C[C@]5(C)[C@H]3CC[C@]12C` (some centres not stated), the IC50 [1] is reported as 2400 nM and the selectivity ratio [2] is reported as 1.6.
With `CC(=O)O[C@H]1CC[C@H]2[C@@H]3CC[C@@]45O[C@@H]4[C@@H](O)[C@@H](C(N)=O)C[C@]5(C)[C@H]3CC[C@]12C` the IC50 (SW480 [6]) was “Not Active”.
Work on `CC(=O)O[C@H]1CC[C@H]2[C@@H]3CC[C@@]45O[C@@H]4C(=O)C(S(C)(=O)=O)C[C@]5(C)[C@H]3CC[C@]12C` (some centres not stated) yielded an IC50 [1] of 300 nM and a selectivity ratio [2] of 4.3.
In the case of `C[C@]12CC[C@H]3[C@@H](CC[C@@]45O[C@@H]4[C@H](O)[C@H](C(N)=O)C[C@]35C)[C@@H]1CC[C@@H]2O`, the IC50 (SW480 [8]) is reported as “Not Active”.
For `C[C@]12CC[C@H]3[C@@H](CCC4CC(=O)C(C(N)=O)C[C@@]43C)[C@@H]1CC[C@@H]2O` (some centres not stated), the IC50 (SW480 [9]) was “Not Active”.
For `CC(=O)O[C@H]1CC[C@H]2[C@@H]3CC[C@@]45O[C@@H]4[C@H](O)[C@H](C(N)=O)C[C@]5(C)[C@H]3CC[C@]12C`, the IC50 (SW480 [6]) was “Not Active”.
In the case of `C[C@]12CCCC[C@@]13O[C@H]3C(=O)C(C(N)=O)C2` (some centres not stated), the IC50 [1] is reported as 10300 nM and the selectivity ratio [2] is reported as 2.6.
`C[C@@]12CCCC[C@@]1(O)[C@@H](Cl)C(=O)C(C(=O)Nc1ccccc1)C2` (some centres not stated) showed an IC50 [1] of 3300 nM and a selectivity ratio [2] of 1.9.
With `CC1(C)C=CC(=O)C(C(=O)Nc2c(Cl)cccc2Cl)C1` (configuration not stated) the IC50 (SW480 [10]) was “Not Active”.
In the case of `C[C@]12CC(C(N)=O)C(=O)C=C1CCC1C2CC[C@@]2(C)C1CC[C@@H]2O` (some centres not stated), the IC50 (SW480 [9]) is reported as “Not Active”.
With `CC1(C)CC(C(=O)Nc2ccccc2)C(=O)C2OC21` (configuration not stated) the IC50 [1] was 4300 nM and the selectivity ratio [2] was 1.4.
With `COc1ccc(NC(=O)C2C[C@]3(C)CCCC[C@@]3(O)[C@@H](Cl)C2=O)cc1` (some centres not stated) the IC50 [1] was 3300 nM and the selectivity ratio [2] was 4.2.
For `C[C@]12CCCC[C@@]13O[C@H]3C(=O)C(C#N)C2` (some centres not stated), the IC50 [1] was 25900 nM and the selectivity ratio [2] was 3.8.
With `COc1ccc(NC(=O)C2C[C@]3(C)CCCCC3CC2=O)cc1` (some centres not stated) the IC50 (SW480 [5]) was “Not Active”.
Molecule `O=C1CN=C(c2ccc[nH]2)c2cc(Cl)ccc2N1` has an IC50 [1] of 600 nM.

From ChEMBL document CHEMBL1128512, “Keto/enol epoxy steroids as HIV-1 Tat inhibitors: structure-activity relationships and pharmacophore localization” (J Med Chem, 1995)
